From PubChem BioAssay
Beta apoptosis – inhibitors of cytokine-induced beta cell apoptosis, primary screen, luminescence | INS-1E cytokine-induced death, ATP luminescence, 48 h; percent of positive-control rescue, neutral wells zero | protection from apoptosis, % (concentration not given with the values) | 0.8% of 300,000 active | AID 435005, 2010;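 active = Every replicate reaches about 75%, or at least half do and their mean reaches it too, limit read from the data; inconclusive = At least half of replicates reach the limit but their mean does not; inactive = Under half of replicates reach the limit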;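 note: 0% = cytokine-treated negative control wells and 100% = positive control rescue; higher means more ATP so stronger rescue from cytokine killing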
PfHsp90 set2 – growth inhibition of PfHsp90-expressing yeast, primary screen, antimalarial PfHsp90 inhibitor project, S. cerevisiae, BacTiter-Glo luminescence, single point, set 2 | 0.32% of 310,000 active | AID 504621, 2011 | inhibition, % at 9.4 µM | BacTiter-Glo ATP, 48 h; yeast lacking PDR1 and PDR3 efflux regulators;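 active = every replicate shows inhibition above about 80%, whatever the replicate mean, limit read from the data; inconclusive = mean inhibition reaches the set limit but some replicate falls short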;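 note: 0% = DMSO neutral controls and 100% = 20 µM radicicol positive controls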
SKKanGAS inh – S. pyogenes SKKanGAS growth inhibitors in kanamycin, primary screen, streptokinase expression inhibitor project, SKKanGAS strain, BacTiter-Glo luminescence; 6 h; AID 1662, 2009; inhibition, % at 7.5 µM; 1.3% of 300,000 active;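 active = mean replicate score, as percent of positive control median, at least 50; inconclusive = mean below 50 but one replicate at or above 50; inactive = mean and every replicate below 50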;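 note: strain carries kanamycin resistance gene driven by streptokinase promoter and grows in 40 µg/ml kanamycin; loss of luminescence reflects streptokinase promoter inhibition or plain growth inhibition; 0% = median of DMSO wells and 100% = positive control at its reference dose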
T cruzi inh – inhibitors of intracellular T. cruzi growth, primary screen, luminescence, NIH3T3 host cells; T. cruzi beta-gal in NIH3T3, 90 h; 1.4% of 300,000 active; inhibition, % (test concentration not listed); AID 1885, 2009;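 active = mean inhibition across valid replicates above about 55%, limit read from the data; inconclusive = mean below that limit but half or more replicates reach it; inactive = mean below it, under half of replicates reach it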;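 note: signal also drops with host cell toxicity which is not excluded here; 0% = plate median of DMSO wells and 100% = zero luminescence signal; higher percent means less beta-gal luminescence so fewer parasites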
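System: NIH/3T3 fibroblasts plus reporter T. cruzi. Medium: DMEM plus 2% FBS. Probe or stimulus: 5000 reporter trypomastigotes per well. Compound: single 50 nL compound addition per well in DMSO. Incubation: co-culture of at least 90 h after 3 h attachment. Detection: GalScreen β-gal luminescence, detergent lysis, 60 min. Evaluation: parasite load inhibition, %.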
HIF act – HIF pathway transcriptional activators, primary screen, cell-based, U2OS HRE-luciferase, luminescence | activation, % at 7.5 µM (by protocol) | 0.32% of 300,000 active | AID 1910, 2009 | U2OS HRE-luciferase reporter; normalized: DMSO 0%, desferrioxamine 100%;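 active = mean activation of at least 10% of the iron chelator positive control signal, with at least half of replicates also reaching 10%; inconclusive = mean and replicate majority disagree about reaching 10%; inactive = mean and most replicates under 10%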
CSC inhib – cancer stem cell viability inhibitors, primary screen, luminescence. cancer stem cell-like cells viability. inhibition, % at 7.5 µM. 1.1% of 300,000 active; in the data active = inhibition above about 75%; inconclusive = no clear call, values can overlap the other calls; tested in HMLE shEcad cells
* = called active by the depositor; u = inconclusive; x = not tested or not shown. Hits are enriched below; roughly 3.6% of the tested compounds scored in any of these assays.

SMILES	Beta apoptosis	PfHsp90 set2	SKKanGAS inh	T cruzi inh	HIF act	CSC inhib
CCC(C)NCCOCCOc1ccc(Cl)cc1Br (stereo not drawn)	-5.2	-4.5	-0.1	72.2*	1.5	12.1
Cn1nccc1C(=O)NC1CCCc2c1cnn2-c1ccc(C(C)(C)C)cc1 (stereo not drawn)	115.5*	-5.6	1.0	-5.9	-0.2	-6.1
O=C(OCC(=O)N1N=C(c2ccc(Cl)cc2)CC1c1ccco1)c1ccco1 (stereo not drawn)	-5.2	-22.0	7.5	-5.9	-0.1	-7.7
O=C(c1ccccc1)C(CN1CCCCC1)c1ccccc1 (stereo not drawn)	x	-37.3	x	x	x	x
Cc1sc2nc(CSCC(=O)Nc3ccc(Cl)cc3F)[nH]c(=O)c2c1C	x	-42.9	x	x	x	x
CC(C)(C)n1nnnc1C(c1cccs1)N(Cc1cccnc1)Cc1ccccc1Cl (stereo not drawn)	x	-8.7	15.0	70.6*	-0.6	41.0
Cc1nn(CC(=O)c2ccc3c(c2)OCCO3)c(=O)c(C#N)c1C	-0.1	10.5	x	x	x	-16.9
CCOC(=O)N1CCN(C(=O)c2cc3n(n2)C(C(F)(F)F)CC(c2ccc4c(c2)OCO4)N3)CC1 (stereo not drawn)	x	-7.6	54.5*	-6.2	-0.3	-8.8
CN(C)S(=O)(=O)N1CCN(CC(O)COc2ccc3cc(Br)ccc3c2)CC1 (stereo not drawn)	4.9	2.8	8.2	18.2	0.1	26.1
O=C(N/N=C/c1ccc[nH]1)c1ccc(O)cc1	-0.3	-17.6	-1.9	-12.5	-0.6	-11.0
Cc1ccc(C)c(NC(=O)/C(C#N)=C/c2cn(CC(=O)NCc3ccco3)c3ccccc23)c1	95.5*	-1.2	0.8	10.5	-2.6	82.0*
Cc1nnc(SCC2=C(C(=O)O)N3C(=O)C(NC(=O)Cn4ncc(Cl)c4C)C3SC2)s1 (stereo not drawn)	-15.2	-13.2	105.6*	-11.0	0.5	-9.1
CCCC(=O)NC(=S)Nc1cccc(Cl)c1N1CCCCC1	0.5	22.6	100.9*	1.1	-0.6	x
CCOC(=O)c1sc(NC(=O)CNCc2ccccn2)c(C(=O)OCC)c1C	27.5	-17.3	87.5*	53.1	-0.2	28.3
Cn1c(SCC(=O)N2c3ccccc3Sc3ccccc32)nc2ccccc21	3.3	-7.7	-0.7	58.8*	-0.3	-14.2
CCCC[C@@H](CN[C@H](C)CNC)NCC1CCC(C(C)(C)C)CC1 (stereo partly drawn)	93.4*	x	20.9	41.5	-0.6	126.1*
CN1CCN(C(=O)c2cnn3c(C(F)(F)F)cc(-c4cccs4)nc23)CC1	8.6	15.9	0.6	2.5	2.7	27.0
COC(=O)/C=C/c1ccccc1CN1[C@@H](CC(=O)OC)c2ccccc2S1(=O)=O	-6.3	7.0	x	x	x	-0.4
C=C(C)COc1ccc(-c2[nH]ncc2-c2ccc(Br)cc2)c(O)c1	6.8	5.7	64.7*	2.7	-0.9	67.7
CC(SCc1ccccc1)C(=O)Nc1ccccc1 (stereo not drawn)	-1.9	-3.7	2.2	-1.6	-0.8	-7.4
O=C(NC1CC1)c1ccc(NC(=O)C2CCCCC2)cc1	x	8.0	x	x	x	x
Cc1ccnc(NC(=O)c2ccc(NC(=O)CC3SC(N4CCCC4)=NC3=O)cc2)c1 (stereo not drawn)	-1.2	0.8	-11.9	-5.8	0.6	-6.1
Cn1cnc([N+](=O)[O-])c1Sc1ncnc2nc[nH]c12	3.4	-4.8	47.5	15.9	0.3	84.8*
c1ccc(-c2ccc(OCCCNC3CCCC3)cc2)cc1	x	20.1	7.1	59.7*	-0.7	-20.7
Cc1ccc(C(=O)O/N=C/c2c(N3CCOCC3)n(C)c3ccccc23)cc1	98.8*	-6.0	12.2	56.1*	-0.3	-7.1
SMILES	Beta apoptosis	PfHsp90 set2	SKKanGAS inh	T cruzi inh	HIF act	CSC inhib
Clc1cccc(Nc2ncnc3c2cnn3-c2ccccc2)c1	x	12.1	63.5*	16.6	3.1	55.8
Cc1cc(N2CCCC2)nc2ccc(NC(=S)NCCCN3CCC(C)CC3)cc12	9.4	-21.1	-7.4	60.0*	0.5	2.4
Cc1ccc(NC(=O)c2cc(-c3cccs3)nc3ccccc23)nc1	4.1	-16.6	0.1	-5.7	0.1	19.0
c1ccc(C2OCCN2c2ccccc2)cc1 (stereo not drawn)	x	10.7	x	x	x	x
CCCCOc1ccc(/C=N/NC(=S)Nc2cccc(C)c2C)cc1	-1.5	-13.9	7.4	40.8	0.2	0.1
O=C1COc2ccc(C(=O)COC(=O)c3cc(S(=O)(=O)N4CCOCC4)ccc3F)cc2N1	-4.4	16.0	-2.9	-3.9	-0.4	-4.9
Cc1cc(Cl)ccc1OCCCC(=O)NNC(=O)c1ccccc1O	-1.0	x	101.5*	13.5	-0.6	25.8
C=CCN(C(C(=O)OC)C(C)C)S(=O)(=O)CCNCc1ccccc1 (stereo not drawn)	x	9.6	x	x	x	x
Brc1ccc2ncnc(NCc3ccco3)c2c1	3.4	-11.5	12.8	13.6	2.6	3.4
C/C(=N/NC(=O)CNC(=O)c1cccc(F)c1)c1ccc2c(c1)CCCC2	4.1	13.9	-3.8	-1.7	0.3	-4.3
COc1ccc(OC)c(-c2cc(C(F)(F)F)c3c(n2)sc2c(O)cc(=O)[nH]c23)c1	2.8	-30.9	81.5*	-4.4	-0.2	0.8
CC[C@H](C)[C@@H](CN[C@H](CCCCNC)CNC)NCC1CCCC1	-5.2	1.6	-2.4	-10.4	2.5	-11.2
CCCn1nc([N+](=O)[O-])c(C(C#N)c2nc3ccccc3o2)c(Cl)c1=O (stereo not drawn)	-0.2	2.9	10.0	-15.5	-0.4	79.2*
CC(=O)c1ccc(-c2ccc(C(=O)Nc3nc(-c4ccccn4)cs3)o2)cc1	-10.1	-5.3	x	x	x	26.5
CCOc1ccc(S(=O)(=O)N2CCOCC2)cc1NC(=O)c1ccc(N2CCCC2=O)cc1	7.3	-12.6	0.0	-1.9	-0.5	3.1
Cc1cnc(C(=O)OCC(=O)N2CCC(C)CC2)cn1	-6.6	11.5	x	x	x	2.7
CCOc1ccc(NC(=O)CN2C(=O)NC(CCc3ccccc3)C2=O)cc1OCC (stereo not drawn)	-2.0	-29.4	x	x	x	-1.2
C[C@H](O)[C@@H]1C(=O)N2CCc3ccc(-c4ccccc4)cc3[C@@H]2C[C@@H]1N(C)C(=O)Nc1cc(Cl)cc(Cl)c1	x	-3.8	x	x	x	x
O=C(NCc1ccccn1)C(=O)NCC1OCCCN1S(=O)(=O)c1cc(F)ccc1F (stereo not drawn)	-0.2	-5.3	3.5	-12.6	0.2	0.0
CC(NC(=O)c1cccnc1)C(c1cccs1)N1CCOCC1 (stereo not drawn)	-5.0	7.8	2.2	65.4*	x	-9.1
Cc1ccc(C(=O)OC2OC(=O)C(Cl)=C2N2CCOCC2)cc1 (stereo not drawn)	-4.4	7.4	74.8*	-7.1	0.4	0.4
Cc1onc(-c2ccccc2)c1C(=O)Nc1sc2c(c1C#N)CCC(C)C2 (stereo not drawn)	19.3	-30.0	-0.7	-0.6	0.6	139.1*
